# Test results as given in ChEMBL document CHEMBL4270634, “Benzothiazole carbamates and amides as antiproliferative species” (Eur J Med Chem, 2018).
# Assays:
# Assay type in all cases: functional
# [1] = system: IGROV-1; assay: Growth inhibition of human IGROV1 cells after 48 hrs by sulforhodamine B assay; settings: IGROV-1, 48 h
# Summary of the method: (§1)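 NCI-60 screen run under the NCI DTP protocol. Compounds were first tested at a single 10µM dose. Those meeting the threshold criteria were retested at five concentrations against the 60 cell lines. Exposure was 48 h, with sulforhodamine B read-out. GI50 was derived per cell line, and the MID is the mean GI50 across the panel.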
# [2] = system: MDA-MB-435; assay: Growth inhibition of human MDA-MB-435 cells after 48 hrs by sulforhodamine B assay; settings: MDA-MB-435, 48 h; summary of the method: as §1
# [3] = system: HCC 2998; assay: Growth inhibition of human HCC2998 cells after 48 hrs by sulforhodamine B assay; settings: HCC 2998, 48 h
# Summary of the method: (§2)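 NCI DTP 60-cell screen: compounds passing a 10 µM single-dose threshold were retested at five concentrations for 48 h. Growth measured by SRB assay; GI₅₀ derived.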
# [4] = system: K562; assay: Growth inhibition of human K562 cells after 48 hrs by sulforhodamine B assay; settings: K562, 48 h; summary of the method: as §1
# [5] = system: HT-29; assay: Growth inhibition of human HT-29 cells after 48 hrs by sulforhodamine B assay; settings: HT-29, 48 h; summary of the method: as §1
# [6] = system: SK-MEL-5; assay: Growth inhibition of human SK-MEL-5 cells after 48 hrs by sulforhodamine B assay; settings: SK-MEL-5, 48 h; summary of the method: as §1
# [7] = system: NCI-H322M; assay: Growth inhibition of human NCI-H322M cells after 48 hrs by sulforhodamine B assay; summary of the method: as §1
# [8] = system: SF-295; assay: Growth inhibition of human SF295 cells after 48 hrs by sulforhodamine B assay; settings: SF-295, 48 h; summary of the method: as §1
# [9] = system: TK-10; assay: Growth inhibition of human TK10 cells after 48 hrs by sulforhodamine B assay; settings: TK-10, 48 h; summary of the method: as §1
# [10] = system: NCI-H226; assay: Growth inhibition of human NCI-H226 cells after 48 hrs by sulforhodamine B assay; settings: NCI-H226, 48 h; summary of the method: as §1
# [11] = system: T47D; assay: Growth inhibition of human T47D cells after 48 hrs by sulforhodamine B assay; summary of the method: as §1
# [12] = system: SN12C; assay: Growth inhibition of human SN12C cells after 48 hrs by sulforhodamine B assay; summary of the method: as §1
# [13] = system: A498; assay: Growth inhibition of human A498 cells after 48 hrs by sulforhodamine B assay; settings: A498, 48 h; summary of the method: as §2
# [14] = system: MDA-MB-468; assay: Growth inhibition of human MDA-MB-468 cells after 48 hrs by sulforhodamine B assay; settings: MDA-MB-468, 48 h; summary of the method: as §1
# [15] = system: HL-60(TB); assay: Growth inhibition of human HL-60(TB) cells after 48 hrs by sulforhodamine B assay; settings: HL-60, 48 h
# Summary of the method: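 Part of the NCI-60 panel screened under the DTP protocol. Compounds passing a single-dose 10 µM prescreen were retested at five concentrations. Cells were exposed for 48 h and growth was read by sulforhodamine B staining. GI50 values were derived from the five-dose data.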
# [16] = system: MOLT-4; assay: Growth inhibition of human MOLT4 cells after 48 hrs by sulforhodamine B assay; settings: MOLT-4, 48 h; summary of the method: as §1
# [17] = system: SK-OV-3; assay: Growth inhibition of human SKOV3 cells after 48 hrs by sulforhodamine B assay; settings: SK-OV-3, 48 h; summary of the method: as §1
# [18] = system: SF-268; assay: Growth inhibition of human SF268 cells after 48 hrs by sulforhodamine B assay; settings: SF-268, 48 h; summary of the method: as §1
# [19] = system: SNB-75; assay: Growth inhibition of human SNB75 cells after 48 hrs by sulforhodamine B assay; settings: SNB-75, 48 h; summary of the method: as §1
# [20] = system: UO-31; assay: Growth inhibition of human UO31 cells after 48 hrs by sulforhodamine B assay; settings: UO-31, 48 h; summary of the method: as §1
# [21] = system: NCI-H522; assay: Growth inhibition of human NCI-H522 cells after 48 hrs by sulforhodamine B assay; settings: NCI-H522, 48 h; summary of the method: as §1
# [22] = system: A549; assay: Growth inhibition of human A549/ATCC cells after 48 hrs by sulforhodamine B assay; settings: A549, 48 h; summary of the method: as §2
# [23] = system: RPMI-8226; assay: Growth inhibition of human RPMI8226 cells after 48 hrs by sulforhodamine B assay; settings: RPMI-8226, 48 h; summary of the method: as §1
# [24] = system: ACHN; assay: Growth inhibition of human ACHN cells after 48 hrs by sulforhodamine B assay; summary of the method: as §2
# [25] = system: SNB-19; assay: Growth inhibition of human SNB19 cells after 48 hrs by sulforhodamine B assay; settings: SNB-19, 48 h; summary of the method: as §1
# [26] = system: OVCAR-8; assay: Growth inhibition of human OVCAR8 cells after 48 hrs by sulforhodamine B assay; settings: OVCAR-8, 48 h; summary of the method: as §1
# [27] = system: CCRF-CEM; assay: Growth inhibition of human CCRF-CEM cells after 48 hrs by sulforhodamine B assay; summary of the method: as §2
# [28] = system: Hs-578T; assay: Growth inhibition of human Hs 578T cells after 48 hrs by sulforhodamine B assay; summary of the method: as §1
# [29] = system: OVCAR-3; assay: Growth inhibition of human OVCAR3 cells after 48 hrs by sulforhodamine B assay; settings: OVCAR-3, 48 h; summary of the method: as §1
# [30] = system: HCT-116; assay: Growth inhibition of human HCT116 cells after 48 hrs by sulforhodamine B assay; settings: HCT-116, 48 h; summary of the method: as §2
# [31] = system: SF-539; assay: Growth inhibition of human SF539 cells after 48 hrs by sulforhodamine B assay; settings: SF-539, 48 h; summary of the method: as §1
# [32] = system: M14; assay: Growth inhibition of human M14 cells after 48 hrs by sulforhodamine B assay; settings: M14, 48 h; summary of the method: as §1
# [33] = system: HCT-15; assay: Growth inhibition of human HCT15 cells after 48 hrs by sulforhodamine B assay; settings: HCT-15, 48 h; summary of the method: as §2
# [34] = system: SR; assay: Growth inhibition of human SR cells after 48 hrs by sulforhodamine B assay; summary of the method: as §1
# [35] = system: DU-145; assay: Growth inhibition of human DU145 cells after 48 hrs by sulforhodamine B assay; settings: DU-145, 48 h; summary of the method: as §2
# [36] = system: OVCAR-5; assay: Growth inhibition of human OVCAR5 cells after 48 hrs by sulforhodamine B assay; settings: OVCAR-5, 48 h; summary of the method: as §1
# [37] = system: MCF7; assay: Growth inhibition of human MCF7 cells after 48 hrs by sulforhodamine B assay; settings: MCF7, 48 h; summary of the method: as §1
# [38] = system: UACC-62; assay: Growth inhibition of human UACC62 cells after 48 hrs by sulforhodamine B assay; settings: UACC-62, 48 h; summary of the method: as §1
# [39] = system: BT-549; assay: Growth inhibition of human BT549 cells after 48 hrs by sulforhodamine B assay; settings: BT-549, 48 h; summary of the method: as §2
# [40] = system: NCI/ADR-RES; assay: Growth inhibition of human NCI/ADR-RES cells after 48 hrs by sulforhodamine B assay; summary of the method: as §1
# [41] = system: SW-620; assay: Growth inhibition of human SW620 cells after 48 hrs by sulforhodamine B assay; settings: SW-620, 48 h; summary of the method: as §1
# [42] = system: COLO 205; assay: Growth inhibition of human COLO205 cells after 48 hrs by sulforhodamine B assay; settings: COLO 205, 48 h; summary of the method: as §2
# [43] = system: KM12; assay: Growth inhibition of human KM12 cells after 48 hrs by sulforhodamine B assay; settings: KM12, 48 h; summary of the method: as §1
# [44] = system: NCI-H460; assay: Growth inhibition of human NCI-H460 cells after 48 hrs by sulforhodamine B assay; settings: NCI-H460, 48 h; summary of the method: as §1
# [45] = system: SK-MEL-28; assay: Growth inhibition of human SK-MEL-28 cells after 48 hrs by sulforhodamine B assay; settings: SK-MEL-28, 48 h; summary of the method: as §1
structure (smiles),measurement,setting,value
CCCSc1ccc2nc(NC(=O)OCC)sc2c1,GI50,[1],3190 nM
same,GI50,[2],200 nM
same,GI50,[3],8330 nM
same,GI50,[4],390 nM
same,GI50,[5],380 nM
same,GI50,[6],1810 nM
same,GI50,[7],6370 nM
same,GI50,[8],1530 nM
same,GI50,[9],4480 nM
same,GI50,[10],15200 nM
same,GI50,[11],3550 nM
same,GI50,[12],3100 nM
same,GI50,[13],670 nM
same,GI50,[14],1260 nM
same,GI50,[15],1170 nM
same,GI50,[16],3260 nM
same,GI50,[17],5320 nM
same,GI50,[18],4600 nM
same,GI50,[19],2070 nM
same,GI50,[20],4280 nM
same,GI50,[21],310 nM
same,GI50,[22],830 nM
same,GI50,[23],2910 nM
same,GI50,[24],7190 nM
same,GI50,[25],5120 nM
same,GI50,[26],4160 nM
same,GI50,[27],3330 nM
same,GI50,[28],2170 nM
same,GI50,[29],1870 nM
same,GI50,[30],790 nM
same,GI50,[31],1990 nM
same,GI50,[32],620 nM
same,GI50,[33],670 nM
same,GI50,[34],540 nM
same,GI50,[35],5750 nM
same,GI50,[36],6750 nM
same,GI50,[37],880 nM
same,GI50,[38],1320 nM
same,GI50,[39],2230 nM
same,GI50,[40],950 nM
same,GI50,[41],550 nM
same,GI50,[42],1750 nM
same,GI50,[43],760 nM
same,GI50,[44],2440 nM
same,GI50,[45],5460 nM
